# Screens as filed in PubChem.
# PAD4 inh: inhibitors of human PAD4 | recombinant PAD4, RCA probe fluorescence polarization | 330,000 tested, 0.41% active | inhibition, % at 6.36 µM | AID 485272;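 active = percent inhibition above a cutoff equal to the mean of all tested compounds plus 3 SD, cut at about 15% in these data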;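 note: 0% = PAD4 with RCA probe and DMSO and 100% = probe without PAD4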
# Apaf1 inhib: inhibitors of human Apaf-1 apoptosome. O14727. reconstituted apoptosome caspase-3 activity, DEVD-Rh110 fluorescence. inhibition, % at 20 µM. 330,000 tested, 0.71% active; active = inhibition of at least 40% at 20 µM;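 note: plate controls were DMSO wells for no effect and DEVD-CHO caspase inhibitor wells for full effect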
#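 Assay system: Apoptosome proteins | Medium: pH 7.5 Hepes buffer with CHAPS, BSA, DTT | Also added: Cytochrome c and DEVD-Rh110 substrate | Times: 30 min plus 50 min, RT | Detection: Rhodamine 110 fluorescence at Ex 480/Em 540 nm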
# CTSL1 counter: cathepsin L1 inhibition, PFM18AAP counter-screen; recombinant F. hepatica cathepsin L1, Z-Leu-Arg-MCA fluorescence; inhibition, % at 5.96 µM; 300,000 tested, 0.49% active;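 active = inhibition above the mean of all tested compounds plus 3 SD, set per screening campaign, cut at about 17% in these data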;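 note: 0% = plate median of test compound wells and 100% = 1 µM Z-Phe-Ala-diazomethylketone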
# TDP2 inh: TDP2 (human) inhibition, absorbance primary screen | O95551 | recombinant TDP2, T5PNP hydrolysis, p-nitrophenol absorbance 415 nm | inhibition, % at 12.8 µM | 370,000 tested, 0.34% active | AID 720702;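 active = inhibition above the mean of all tested compounds plus 3 SD, set per campaign, cut at about 25% in these data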;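 note: 0% = DMSO with enzyme and 100% = buffer with substrate but no TDP2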
# Target sequence (O95551 whole entry, looked up): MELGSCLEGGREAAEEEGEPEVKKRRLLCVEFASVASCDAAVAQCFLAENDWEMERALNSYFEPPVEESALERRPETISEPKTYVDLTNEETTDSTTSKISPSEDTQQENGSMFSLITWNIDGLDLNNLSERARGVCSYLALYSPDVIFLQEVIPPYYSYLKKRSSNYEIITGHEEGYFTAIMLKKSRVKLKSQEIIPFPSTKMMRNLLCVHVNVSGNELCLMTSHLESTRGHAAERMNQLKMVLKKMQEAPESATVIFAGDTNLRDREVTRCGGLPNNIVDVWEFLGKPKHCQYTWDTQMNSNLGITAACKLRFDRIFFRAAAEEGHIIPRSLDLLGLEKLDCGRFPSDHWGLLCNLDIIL
#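 Material: recombinant human TDP2; quantity: TDP2 enzyme at 120 nM final; medium: Tris-HCl pH 7.5 with MgCl2; compound: single concentration, 12.8 µM nominal, with 1% DMSO; incubation: 2 h enzyme incubation at 37 °C; signal: epi absorbance; measure: percent inhibition; benchmarks: high control without enzyme, low control DMSO plus TDP2; repeats: singlicate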
# GSTO1 inh: counter-screen for RBBP9 inhibitors: inhibitors of human GSTO1; P78417; recombinant GSTO1, activity-based probe fluorescence polarization; inhibition, % at 5.96 µM; 300,000 tested, 1.1% active; AID 1974;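 active = inhibition above the campaign mean inhibition plus 3 SD, cut at about 35% in these data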;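 note: 0% = GSTO1-1 with DMSO and 100% = wells lacking GSTO1-1 enzyme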
# Target sequence (P78417 whole entry, looked up): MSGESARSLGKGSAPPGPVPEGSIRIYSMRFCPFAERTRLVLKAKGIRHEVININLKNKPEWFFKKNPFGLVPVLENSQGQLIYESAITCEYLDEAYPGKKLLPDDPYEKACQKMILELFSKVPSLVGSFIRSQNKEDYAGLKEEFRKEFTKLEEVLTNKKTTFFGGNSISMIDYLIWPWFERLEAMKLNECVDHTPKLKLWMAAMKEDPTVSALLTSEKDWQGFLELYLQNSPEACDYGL
# * marks the source's active call; other numbers are inactive results; nt = no result given. A selection: hits, their analogues and other compounds. The true share with any hit is near 1.8%.
SMILES,PAD4 inh,Apaf1 inhib,CTSL1 counter,TDP2 inh,GSTO1 inh
C#CCSc1nnc(-c2sc(-c3ccccc3)nc2C)n1C,-5,-2,-1,8,74*
CC(C)c1onc(C(=O)NC2CCCCC2)c1[N+](=O)[O-],6,-4,11,6,37*
O=C(NCc1ccccc1)N1CCN(Cc2nc3ccccc3c(=O)[nH]2)CC1,nt,nt,nt,-4,nt
O=C(O)c1cc(O)c2c(c1)[C@@H]([C@H]1c3cc(C(=O)O)cc(O)c3C(=O)c3c(O[C@@H]4O[C@H](CO)[C@@H](O)[C@H](O)[C@H]4O)cccc31)c1cccc(O[C@@H]3O[C@H](CO)[C@@H](O)[C@H](O)[C@H]3O)c1C2=O,-9,99*,nt,nt,nt
Cc1nnsc1C(=O)NC1CCCc2c1cnn2-c1ccccc1F (stereo not given),1,2,-2,20,1
Cc1[nH]c(C)c(S(=O)(=O)N(Cc2ccccc2)C(C)(C)C)c1C(=O)N1CCCC1,0,12,2,10,-3
CC1(OC(=O)CCc2ccccc2)C(=O)C=C2C=C3CCCN3C=C2C1=O (stereo not given),-11,37,-1,8,36*
CC(C)(C)c1nn(-c2ccccc2)c2[nH]c(=O)c(CNc3ccc4c(c3)OCCO4)cc12,3,4,-2,-5,28
O=S(=O)(c1ccc(C(F)(F)F)cc1)N1CCCc2nc(-c3ccc(Br)cc3)ccc21,nt,nt,nt,-9,nt
COc1ccc(N2C3=C(CC4=C2CC(C)(C)CC4=O)C(=O)CC(C)(C)C3)cc1,-2,-3,0,13,15
CC(C)n1nnnc1C1(C)CSCC(=O)N1Cc1cccc(F)c1 (stereo not given),nt,nt,nt,4,nt
COC(=O)[C@]12C[C@H](CC(=O)NCc3cccc4ccccc34)C(=O)N(CCc3ccc(OC)c(OC)c3)C1=C[C@H](C(C)(C)C)O[C@@H]2C,nt,nt,nt,-4,nt
CCN=C1NC(c2ccc(C(F)(F)F)cc2)C(C(=O)OC)=C(C)N1Cc1cccc(C(F)(F)F)c1 (stereo not given),nt,nt,nt,-9,nt
CCNC(=S)NNC(=O)Cn1c(=O)c2c(ncn2CCOC)n(Cc2ccccc2)c1=O,1,-2,-2,-10,1
O=C(Nc1cccc(S(=O)(=O)NC2=NCCC2)c1)c1cc(-c2ccco2)nc2ccccc12,-6,30,2,-1,60*
O=C(COC(=O)CNC(=O)c1ccccc1Cl)Nc1ncc(C(F)(F)F)cc1Cl,-1,-10,21*,7,2
Cc1ccc(N2C(=O)c3cccc4c(C(=O)O)ccc(c34)C2=O)cc1,-4,-2,1,0,-5
COc1ccc(C2=Nn3c(nnc3-c3ccccc3F)SC2)cc1OC1CCOC1 (stereo not given),5,20,nt,4,nt
CC(=O)c1ccc(S(=O)(=O)NC2CCSc3ccccc32)cc1 (stereo not given),-3,3,0,-2,2
CCCCN1CC(COc2ccc(OC)cc2)OCCS1(=O)=O (stereo not given),nt,nt,nt,0,nt
CCN1CCN(CCc2nc3cc(NC(=O)COc4ccc(Cl)cc4)ccc3n2C)CC1,1,8,-2,-10,10
CCOc1ccc(/C=N/n2c(-c3n[nH]c4c3CCC4)n[nH]c2=S)cc1,nt,nt,nt,11,nt
N=C1/C(=C\c2coc3ccc(O)cc3c2=O)C(=O)N=C2SC=CN12,-12,-17,2,2,57*
CC(C)CC(NC(=O)C1CCC(C)CC1)C(=O)NCc1ccco1 (stereo not given),-3,-18,23*,-14,5
O=C(COC(=O)C1CCN(c2ccc(C(F)(F)F)cn2)CC1)c1ccc(F)cc1,-4,19,18*,10,2
SMILES,PAD4 inh,Apaf1 inhib,CTSL1 counter,TDP2 inh,GSTO1 inh
Cc1cccc(-c2cccc3c4c([nH]c23)[C@@H]2C[C@H](N(C)C(=O)C3CCCCC3)[C@H]([C@H](C)O)CN2CC4)c1,nt,nt,nt,-10,nt
Cc1ccccc1Cn1nnc2c1C(=O)c1ccccc1C2=O,-9,5,25*,6,38*
Cc1ccc(N2CCN(C(=O)CN3C(=O)c4ccccc4C3=O)CC2)cc1,0,0,21*,-1,1
CCC(C)NC(=S)NNC(=O)c1ccncc1 (stereo not given),0,7,20*,7,-21
Cc1cc(C(=O)COC(=O)C(C)NC(N)=O)c(C)n1Cc1ccco1 (stereo not given),-2,3,-4,3,19
O=C1CC(c2ccc(Cl)cc2)c2c(O)cc(O)cc2O1 (stereo not given),0,0,0,0,37*
Cc1ccc(-c2nnc(SCC(=O)Nc3ccc(OCc4ccccc4)cc3)n2-c2ccc(Cl)cc2)cc1,nt,nt,nt,0,nt
COC(=O)/C=C1\OC(C)c2ccccc21 (stereo not given),nt,nt,nt,-6,nt
O=C(CCSc1ccccn1)c1ccccc1,-10,3,19*,-4,-1
O=C(Nc1ccccc1C(=O)O)c1cc(S(=O)(=O)N2CCCCC2)c(Cl)cc1Cl,3,11,4,-15,36*
Cc1ccc(NC(=O)Nc2cc(S(=O)(=O)N(C)C)ccc2C)cc1,-3,2,18*,6,0
COc1ccc(-n2nc3c(N4CCC(C(=O)NCc5ccccc5C)CC4)nnc(C)c3c2C)cc1,-4,59*,-1,nt,11
O=C1OC2(CCCCC2)OC(=O)C1=CNc1ccc2c(c1)OCO2,-3,5,1,-6,1
NC(=O)CSc1nc2scc(-c3ccco3)c2c(=O)n1-c1ccccc1,-8,0,28*,-3,5
O=C(CNC(=O)c1cccc(F)c1)OCc1cc(=O)n2cc(Br)ccc2n1,-3,-1,17*,11,5
Cc1ccc(SCc2cc(-c3ccc(Cl)cc3)no2)cc1,0,78*,-1,-1,6
O=S1(=O)c2ccc(N3CCCC3)cc2Oc2ccccc2CN1Cc1cn(Cc2ccc(F)cc2)nn1,nt,nt,nt,10,nt
C=CCNC(=O)CN(C(=O)Cc1cccc(OC(F)(F)F)c1)c1cccc(Br)c1,nt,nt,nt,5,nt
COC(=O)[C@H]1C[C@@]2(Oc3ccc(Br)cc3)c3ccccc3N(C(=O)OC(C)(C)C)[C@H]2N1C(=O)OC(C)(C)C,nt,nt,nt,-5,nt
COc1ccc(CCC(=O)Nc2ccc3c(c2)OCO3)cc1OC,-4,-8,-1,7,35*
COC(=O)c1cc2c(c3c4cc(F)ccc4n(S(=O)(=O)c4cccc(C)c4)c13)C(=O)N(Cc1ccccc1OC)C2,nt,nt,nt,-13,nt
CC1=CC(C)(C)Nc2ccc(OC(=O)CN3C(=O)c4ccccc4C3=O)cc21,-5,22,-2,-6,56*
COc1cccc(C2/C(=C(\O)c3ccc4c(c3)OCCO4)C(=O)C(=O)N2c2nnc(C)s2)c1 (stereo not given),-4,5,4,3,3
Cc1cccc(NC(=O)C2CCN(c3nnc(-n4cccc4)s3)CC2)c1C,nt,nt,nt,-8,nt
Cc1ccccc1NC(=O)OC1CC2CC1[C@H]1CCCCN1[C@H]2Cc1ccccc1 (stereo not given in full),nt,nt,nt,0,nt
O=C(CSc1nc2ccccc2n1CC(=O)N1CCCC1)N1CCN(C(=O)c2ccco2)CC1,4,-4,27*,4,1
CC1=NN(c2cccc([N+](=O)[O-])c2)C(=O)C1,-14,37,-4,7,24
